Reference: ChEMBL document CHEMBL3259743, “Highly-selective 4-(1,2,3-triazole)-based P450c17a 17,20-lyase inhibitors” (Bioorg Med Chem Lett, 2014)

Legend:
[1] = molecular target: T1, Steroid 17-alpha-hydroxylase/17,20 lyase (Homo sapiens, UniProt P05093); assay: Selectivity ratio of IC50 for human recombinant CYP17 hydroxylase activity to IC50 for human recombinant CYP17 lyase activity
T1 sequence (P05093 whole entry): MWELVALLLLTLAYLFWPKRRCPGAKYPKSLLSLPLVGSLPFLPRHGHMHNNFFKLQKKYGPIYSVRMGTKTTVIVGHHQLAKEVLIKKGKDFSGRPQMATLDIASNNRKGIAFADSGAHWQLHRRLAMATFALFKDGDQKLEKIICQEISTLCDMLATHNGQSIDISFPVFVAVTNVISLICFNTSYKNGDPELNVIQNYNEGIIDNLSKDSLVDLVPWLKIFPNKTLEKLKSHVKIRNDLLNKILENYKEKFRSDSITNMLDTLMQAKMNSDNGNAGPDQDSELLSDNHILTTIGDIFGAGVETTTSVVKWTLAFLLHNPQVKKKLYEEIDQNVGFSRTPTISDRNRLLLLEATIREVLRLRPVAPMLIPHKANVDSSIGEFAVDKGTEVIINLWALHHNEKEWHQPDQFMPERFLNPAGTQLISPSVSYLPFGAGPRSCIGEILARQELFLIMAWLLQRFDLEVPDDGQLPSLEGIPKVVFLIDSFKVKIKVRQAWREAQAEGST
Outline: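 Lyase selectivity expressed as human hydroxylase IC50 divided by human lyase IC50. Both values come from recombinant human CYP17 in a yeast microsome system, with products analysed by HPLC/MS/MS and 4-parameter logistic fitting.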

[2] = molecular target: T1, Steroid 17-alpha-hydroxylase/17,20 lyase; assay: Inhibition of human recombinant CYP17 hydroxylase activity by HPLC/MS/MS method
Outline: (§1)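 Recombinant human CYP17 expressed in a yeast microsome system, run with an NADPH-regenerating system. Hydroxylase and lyase products analysed by HPLC/MS/MS. IC50 from a 4-parameter logistic fit of the dose-response data.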

[3] = system: CYP3A4 versus CYP17 lyase; assay: Selectivity ratio of IC50 for human hepatocyte microsome CYP3A4 to IC50 for human recombinant CYP17 lyase activity; type: ADME, cell-based; conditions: read-out: Ratio IC50
Outline: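 Ratio of human CYP3A4 IC50 (pooled human hepatocyte microsomes) to human CYP17 lyase IC50 (recombinant enzyme, yeast microsomes). Both IC50 values from HPLC/MS/MS product analysis with a 4-parameter logistic fit.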

[4] = molecular target: Cytochrome P450 3A4 (Homo sapiens, UniProt P08684); assay: Inhibition of human hepatocyte microsome CYP3A4 using testosterone as substrate by HPLC/MS/MS method; type: ADME
Outline: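 Pooled human hepatocyte microsome preparation with an NADPH-regenerating system. Product analysed by HPLC/MS/MS. IC50 from a 4-parameter logistic fit of the dose-response data.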

[5] = molecular target: T1, Steroid 17-alpha-hydroxylase/17,20 lyase; assay: Inhibition of human recombinant CYP17 lyase activity using 17alpha-hydroxypregnenolone as substrate by HPLC/MS/MS method; outline: as §1
[6] = molecular target: T2, Steroid 17-alpha-hydroxylase/17,20 lyase (Rattus norvegicus, UniProt P11715); assay: Inhibition of rat testicular microsome CYP17 lyase activity using 17alpha-hydroxypregnenolone as substrate by HPLC/MS/MS method
T2 sequence (P11715 whole entry): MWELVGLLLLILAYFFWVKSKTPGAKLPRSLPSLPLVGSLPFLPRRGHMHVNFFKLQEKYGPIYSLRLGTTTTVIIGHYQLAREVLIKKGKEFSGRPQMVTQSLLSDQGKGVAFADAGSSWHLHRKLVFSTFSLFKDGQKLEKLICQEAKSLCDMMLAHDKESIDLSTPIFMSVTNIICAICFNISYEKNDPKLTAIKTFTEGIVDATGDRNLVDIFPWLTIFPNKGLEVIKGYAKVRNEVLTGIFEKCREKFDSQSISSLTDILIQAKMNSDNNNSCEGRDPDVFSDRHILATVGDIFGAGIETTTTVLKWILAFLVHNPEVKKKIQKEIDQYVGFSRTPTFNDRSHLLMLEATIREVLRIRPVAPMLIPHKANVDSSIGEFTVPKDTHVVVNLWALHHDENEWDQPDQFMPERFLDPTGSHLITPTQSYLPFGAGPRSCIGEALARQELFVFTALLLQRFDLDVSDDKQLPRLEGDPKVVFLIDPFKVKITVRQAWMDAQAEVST
Outline: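 Rat testicular microsome preparation with an NADPH-regenerating system. Product analysed by HPLC/MS/MS. IC50 taken from a 4-parameter logistic fit of the dose-response data.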

[7] = system: CYP3A4 versus CYP17 lyase; assay: Selectivity ratio of IC50 for human hepatocyte microsome CYP3A4 to IC50 for rat testicular microsome CYP17 lyase activity
[8] = Metabolic stability in human liver microsomes assessed as compound remaining after 60 mins; type: ADME; conditions: read-out: Stability
Outline: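 Incubation in human liver microsomes for 60 min. Read-out is the percentage of parent compound remaining.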

[9] = system: Hamster; assay: Inhibition of CYP17 in gonadally-intact hamster assessed as testosterone level in serum at 50 mg/kg, po after 2 hrs by LC/MS/MS analysis (reference value: 1.98 +/- 0.057 ng/mL); type: functional, Cricetinae
[10] = molecular target: T2, Steroid 17-alpha-hydroxylase/17,20 lyase; assay: Inhibition of rat testicular microsome CYP17 hydroxylase activity by HPLC/MS/MS method
Outline: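 Rat testicular microsomal preparation as the enzyme source, with an NADPH-regenerating system. Reaction product was analysed by HPLC/MS/MS. IC50 was derived from a 4-parameter logistic fit of the dose-response data.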

[11] = system: Hamster; assay: Inhibition of CYP17 in gonadally-intact hamster assessed as progesterone level in serum at 50 mg/kg, po after 2 hrs by LC/MS/MS analysis (reference value: 1.02 +/- 0.05 ng/mL); type: functional, Cricetinae

Cytochrome P450 3A4, sequence (P08684 whole entry): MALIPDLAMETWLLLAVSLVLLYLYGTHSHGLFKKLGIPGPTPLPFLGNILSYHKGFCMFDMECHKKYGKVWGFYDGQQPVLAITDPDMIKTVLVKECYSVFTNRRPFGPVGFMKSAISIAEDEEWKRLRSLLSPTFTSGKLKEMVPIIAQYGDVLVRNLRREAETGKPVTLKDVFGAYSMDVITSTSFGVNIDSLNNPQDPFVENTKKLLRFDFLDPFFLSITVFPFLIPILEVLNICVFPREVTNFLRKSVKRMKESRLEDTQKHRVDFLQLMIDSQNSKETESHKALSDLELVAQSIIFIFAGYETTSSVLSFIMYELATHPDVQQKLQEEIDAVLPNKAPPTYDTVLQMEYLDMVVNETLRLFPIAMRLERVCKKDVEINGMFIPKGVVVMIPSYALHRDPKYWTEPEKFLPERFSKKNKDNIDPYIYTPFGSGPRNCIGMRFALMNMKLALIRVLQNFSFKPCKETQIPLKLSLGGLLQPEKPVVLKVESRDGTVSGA

| Compound | IC50 [2] [nM] | IC50 [4] [nM] | IC50 [5] [nM] | IC50 [6] [nM] | Ratio IC50 [1] | selectivity ratio [3] | further results |
| --- | --- | --- | --- | --- | --- | --- | --- |
| CC(C)C(O)(c1ccc2cc(-c3cccs3)ccc2c1)c1c[nH]nn1 (racemic) | 13000 | 81000 | > 4000 |  | < 3 | < 20 |  |
| COc1cc2ccc(C(O)(c3c[nH]nn3)C(C)C)cc2cc1OC (racemic) | 2300 | 57000 | 180 |  | 13 | 320 | selectivity ratio [7]: 317; remaining at 1 h [8]: 29% |
| CC(C)C(O)(c1ccc2cc(OCC(F)(F)F)c(OCC(F)(F)F)cc2c1)c1c[nH]nn1 (racemic) | 3700 | 25000 | 310 |  | 12 | 80 |  |
| CC(C)C(O)(c1ccc2cc(-c3cnco3)ccc2c1)c1c[nH]nn1 (racemic) | 13000 | 102000 | 940 |  | 14 | 110 |  |
| CC(C)C(O)(c1ccc2cc(OC(F)F)ccc2c1)c1c[nH]nn1 (racemic) | 74 | 14000 | 330 |  | 0.22 | 42 |  |
| CC(C)C(O)(c1ccc2cc(OCC(F)(F)F)ccc2c1)c1c[nH]nn1 (racemic) | 1000 | ≥ 195000 | 570 |  | 1.8 | ≥ 340 |  |
| CC(=O)O[C@H]1CC[C@@]2(C)C(=CC[C@@H]3[C@@H]2CC[C@]2(C)C(c4cccnc4)=CC[C@@H]32)C1 [ABIRATERONE ACETATE] |  |  |  |  |  |  | Activity [9]: 0.3 ng/mL; Activity [11]: 2.1 ng/mL |
| CC(C)[C@](O)(c1ccc2cc(OC(F)F)c(OC(F)F)cc2c1)c1c[nH]nn1 [SEVITERONEL] |  |  |  |  |  |  | Activity [9]: 0.37 ng/mL; Activity [11]: 1.2 ng/mL |

The next lines start with results.

| IC50 [2] [nM] | IC50 [4] [nM] | IC50 [5] [nM] | IC50 [6] [nM] | Compound | Ratio IC50 [1] | selectivity ratio [3] | further results |
| --- | --- | --- | --- | --- | --- | --- | --- |
|  | 1800 |  | 1600 | COc1cc2ccc(C(O)(c3cc[nH]n3)C(C)C)cc2cc1OC (racemic) |  |  |  |
|  | 27000 |  | 430 | COc1cc2ccc(C(O)(c3cn[nH]c3)C(C)C)cc2cc1OC (racemic) |  |  |  |
|  | 100000 |  | 7100 | COc1cc2ccc(C(O)(c3nc[nH]n3)C(C)C)cc2cc1OC (racemic) |  |  |  |
|  | 770 |  |  | COc1cc2ccc(C(O)(c3cncs3)C(C)C)cc2cc1OC (racemic) |  |  |  |
|  | 6500 |  | 86 | COc1cc2ccc(C(O)(c3cnco3)C(C)C)cc2cc1OC (racemic) |  |  |  |
|  | 9400 |  | 4200 | COc1cc2ccc(C(O)(c3cccnc3)C(C)C)cc2cc1OC (racemic) |  |  |  |
|  | 4500 |  | 60 | COc1cc2ccc(C(O)(c3ccncc3)C(C)C)cc2cc1OC (racemic) |  |  |  |
|  | 18000 |  |  | COc1cc2ccc(C(O)(c3ccncn3)C(C)C)cc2cc1OC (racemic) |  |  |  |
| 220 | 1600 | 50 | 29 | COc1cc2ccc(C(O)(c3c[nH]cn3)C(C)C)cc2cc1OC (racemic) | 4.4 | 32 | Activity [9]: 0.3 ng/mL; IC50 [10]: 140 nM; Activity [11]: 3.9 ng/mL |
| 690 |  | 170 |  | CC(C)C(O)(c1ccc2cc(OC(F)F)c(OC(F)F)cc2c1)c1c[nH]nn1 (racemic) |  |  | remaining at 1 h [8]: 54% |
